Test results published in PubChem BioAssay AID489031 (Sanford-Burnham Center for Chemical Genomics, 2010).
Out of some 330,000 compounds screened, about 1,000 (0.3%) were called active.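 The calls were made as follows: active = activity change at or below -40% at 20 µM; inactive = the rest.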 Many of the other results were omitted from the sample, so actives are more common in it than they were.

molecular target: Apoptotic protease-activating factor 1 (Homo sapiens) (UniProt O14727); assay: activators of human Apaf-1 apoptosome, primary screen, biochemical, DEVD-Rh110 fluorescence, uHTS (AID 489031); settings: Apaf-1 apoptosome caspase-3 activation, at 20 µM, stronger effect = lower value
How it was run: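 Material: biochemical Apaf-1 apoptosome reconstitution; Medium: 20 mM HEPES buffer, pH 7.5, containing CHAPS and BSA; Reagent: dATP, cytochrome c, and (Z-DEVD)2-Rh110 caspase-3 substrate; Times: 30 min preincubation, 50 min reaction, room temperature; Signal: Rh110 fluorescence, excitation 480 nm, emission 540 nm; Measure: Caspase-3 activity via Apaf-1.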

Apoptotic protease-activating factor 1 (Homo sapiens), sequence (O14727 whole entry, looked up): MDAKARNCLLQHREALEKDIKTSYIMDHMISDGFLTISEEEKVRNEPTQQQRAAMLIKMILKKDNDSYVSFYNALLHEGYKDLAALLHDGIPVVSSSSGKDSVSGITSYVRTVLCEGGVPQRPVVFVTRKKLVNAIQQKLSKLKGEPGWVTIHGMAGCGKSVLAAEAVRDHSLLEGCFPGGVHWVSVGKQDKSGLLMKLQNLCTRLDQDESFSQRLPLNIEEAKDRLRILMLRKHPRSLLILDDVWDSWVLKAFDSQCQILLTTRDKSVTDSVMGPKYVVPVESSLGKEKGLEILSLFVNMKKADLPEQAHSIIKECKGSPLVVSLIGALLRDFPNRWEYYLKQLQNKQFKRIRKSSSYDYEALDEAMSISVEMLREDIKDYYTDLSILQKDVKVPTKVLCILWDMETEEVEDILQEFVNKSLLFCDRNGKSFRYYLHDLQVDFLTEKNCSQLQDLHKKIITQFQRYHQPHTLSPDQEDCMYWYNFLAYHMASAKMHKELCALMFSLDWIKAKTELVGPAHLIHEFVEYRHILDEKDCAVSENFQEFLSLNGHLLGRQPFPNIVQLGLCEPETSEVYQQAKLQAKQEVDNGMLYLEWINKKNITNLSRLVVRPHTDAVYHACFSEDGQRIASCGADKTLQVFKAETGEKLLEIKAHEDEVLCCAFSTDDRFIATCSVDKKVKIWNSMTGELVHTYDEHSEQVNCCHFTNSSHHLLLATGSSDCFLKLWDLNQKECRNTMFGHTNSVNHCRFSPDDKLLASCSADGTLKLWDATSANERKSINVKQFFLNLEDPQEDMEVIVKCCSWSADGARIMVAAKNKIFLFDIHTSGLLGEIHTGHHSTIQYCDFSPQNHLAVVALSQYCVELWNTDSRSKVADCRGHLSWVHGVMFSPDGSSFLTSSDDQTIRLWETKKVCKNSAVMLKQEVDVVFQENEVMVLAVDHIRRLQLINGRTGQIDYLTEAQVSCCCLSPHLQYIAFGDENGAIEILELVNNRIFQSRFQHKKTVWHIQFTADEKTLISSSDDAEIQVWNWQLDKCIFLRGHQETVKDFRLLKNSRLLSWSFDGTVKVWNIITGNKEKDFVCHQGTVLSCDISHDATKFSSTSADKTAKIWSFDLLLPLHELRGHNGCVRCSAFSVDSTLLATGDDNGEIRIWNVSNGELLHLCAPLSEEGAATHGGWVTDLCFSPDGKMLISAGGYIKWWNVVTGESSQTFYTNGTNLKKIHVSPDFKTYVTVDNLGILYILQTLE

Activity change, negative = activation, inactive:
C(=N/Nc1cc(N2CCOCC2)nc(N2CCOCC2)n1)/c1ccccc1 76.5%
CC[N+](C)(CC)CCC[n+]1c(-c2ccccc2)c2cc(N)ccc2c2ccc(N)cc21 98.2%
CC(C)n1cnc2c(NCc3ccccc3)cc(OCC3CCN(C)CC3)cc21 96.4%
COc1ccc(-c2nc3cc(C)ccn3c2NC2CCCCC2)cc1SC1CCCCC1 48.4%
CC1CC(=S)Nc2ccccc2N1Cc1ccccc1 (centres undefined) 41.4%
Cc1cc(C)n(-c2nc(SCC(=O)N3CCCC3)c3c4c(sc3n2)CCCC4)n1 43.6%
CCOc1[nH]n(-c2ccc(Cl)cc2)c(=O)c1C=Nc1ccc(O)cc1 66.9%
O=C(CCNS(=O)(=O)c1ccccc1)NCCSc1ccc(Br)cc1 58.6%
CCn1cc(CN2CCC(C(=O)Nc3cccc(-c4cccc(Cl)c4)c3)CC2)c(C)n1 40.5%
O=c1cc(N2CCCCC2)c(-c2ccccc2)nn1Cc1cccc(F)c1 44%
Cc1cc2oc3ccc(NCCC4CCCN4C)cc3c(=O)c2cc1C (centres undefined) 46.9%
CN1CCN(CCCNC(=O)c2ccc(/C=C3\Oc4ccccc4N(Cc4ccc(Cl)cc4)C3=O)cc2)CC1 56.6%
O=[N+]([O-])c1c(NCCO)cc(Sc2nc3ccccc3s2)c2nonc12 90.7%
COC1=C(N2CCOCC2)C(=O)c2ccccc2C1=O 65.8%
CCCCN(CCCC)CCC(O)c1cc2c(Cl)cc(Cl)cc2c2cc(C(F)(F)F)ccc12 (centres undefined) 48.9%
Cc1ccsc1/C=N/NC(=O)Cc1cc(=O)[nH][nH]1 58.3%
c1ccc(CSc2nnc(-c3ccco3)c(-c3ccco3)n2)cc1 49.6%
C#CCOCCOCCOCCNc1nc(N2CCN(C(=O)CCCCCCCCCCNC(=O)[C@H]([C@@H](C)CC)n3cc(CCCCN=C(N)N)nn3)CC2)nc(N2CCN(C(=O)CCCCCCCCCCNC(=O)[C@H](CO)n3cc(CCCSC)nn3)CC2)n1 59.2%
Cc1ccc(C(=O)N/N=C\c2cc(Br)c(Br)o2)cn1 75.4%
CC(=O)Nc1ccc(Nc2cc(C)nc(Nc3ccc(NC(C)=O)cc3)n2)cc1 46.2%
C[C@@H](CN1CCC[C@H]1CN1C(N)=NC[C@@H]1Cc1ccccc1)N1C[C@@H](Cc2ccccc2)N(CCCC2CCCC2)C1=N 70.9%
Cc1c(-c2nn(C)c(=O)c3ccccc23)oc2ccc(F)cc2c1=O 82%
O=C(O)c1cc(Cl)c(Cl)cc1C(=O)Nc1cccc2ncccc12 80.4%
CCN1C(=O)c2cccc3c(N)ccc1c23 97.1%
CN1CCN(c2ccccc2NC(=O)COc2ccc(C3CCCCC3)cc2)CC1 43.6%
COC(=O)[C@H]1[C@H]2C[C@H]3c4[nH]c5ccccc5c4CCN3C[C@@H]2CC[C@@H]1O 13.4%
CN1CC(=O)N=C1N 3.64%
CCN(CC(=O)NCc1cccs1)C(=O)c1cccc(S(=O)(=O)Nc2ccccc2OC)c1 60.2%

Activity change, negative = activation, active:
CC1COc2ccccc2N1C(=O)c1cccnc1Cl (centres undefined) -62.8%
Cc1ccc(-c2nc(SCC(=O)Nc3ccccc3OC(F)F)c3c(C)c(C(=O)O)sc3n2)cc1 -98.5%
C=C(C)C(=O)Nc1cccc(C2=NOC3(C2)C[C@H](C(N)=O)N(C(=O)C(c2ccccc2)c2ccccc2)C3)c1 (some centres undefined) -78.2%
O=c1[nH]cnc2c1c(-c1ccccc1)cn2-c1ccc(F)cc1 -47%
COc1ccc(Cl)cc1NC(=O)CCS(=O)(=O)c1ccc(Br)cc1 -182%
Cc1ccc(S(=O)(=O)N2CCOCC2)cc1C(=O)NC(=S)N(Cc1ccccc1)C(C)C -57.7%
CCOCCc1c(O)nc(SCC(=O)NCc2ccco2)[nH]c1=O -133%
Brc1ccc(/C=N/N2CCN(C3c4ccccc4-c4ccccc43)CC2)s1 -255%
CCCC(=O)Nc1nc2ccc(NC(=O)c3c(F)c(F)c(OC)c(F)c3F)cc2s1 -393%
C=CC1=C(C(=O)O)N2C(=O)[C@@H](NC(=O)/C(=N/OCC(=O)O)c3csc(N)n3)[C@H]2SC1 -112%
C=CCNC(=O)c1ccc(C)c(Br)c1 -44.1%
